In assay [1] the target is T1, Dihydrofolate reductase (Rattus norvegicus) (UniProt Q920D2).
T1 sequence (whole entry): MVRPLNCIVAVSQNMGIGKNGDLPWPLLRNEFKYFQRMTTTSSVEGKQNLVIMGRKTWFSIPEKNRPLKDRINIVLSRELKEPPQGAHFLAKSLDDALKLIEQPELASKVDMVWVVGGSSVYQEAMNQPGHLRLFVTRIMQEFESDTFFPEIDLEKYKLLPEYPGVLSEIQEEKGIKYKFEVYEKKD
The assay is described as follows: Compound was tested for inhibitory activity against Dihydrofolate reductase of rat liver at 29000 M.

The target of assay [2] is T1, Dihydrofolate reductase (Rattus norvegicus). Briefly: Compound was tested for inhibitory activity against Dihydrofolate reductase of rat liver at 10000. The conditions noted are these: concentration not given here.
For assay [3] the target is unchanged. The assay is described as follows: Compound was tested for inhibitory activity against Dihydrofolate reductase of rat liver at 2000 M.
Assay [4] relates to Mus musculus. The assay is described as follows: Concentration of compound in serum of mouse 180 min after oral administration of 2 mg dose. It counts as functional, organism-based. Put shortly:
(§1)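 Single po dose (10 or 2 mg per mouse) to groups of three mice (18–20 g); ~0.2 mL blood drawn from supraorbital plexus at 10–360 min and pooled; serum drug level assayed microbiologically with Bacillus pumilus as test organism. Half-life calculated from curve slopes once compound apparently evenly distributed.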

Assay [5] deals with Mus musculus. The assay is described as follows: Concentration of compound in serum of mouse 90 min after oral administration of 2 mg dose. It counts as functional, organism-based. Put shortly:
as §1

Assay [6] concerns Mus musculus. The assay is described as follows: Half-life in serum of mice after oral administration of 10 mg dose. Type of assay: functional, organism-based. A digest of the protocol:
as §1

Assay [7] relates to Escherichia coli. Briefly: Antimicrobial activity against Escherichia coli CN348 in mice in experiment 1. Type of assay: functional, Mus musculus.
Assay [8] concerns Klebsiella pneumoniae. Briefly: Antimicrobial activity against Klebsiella pneumoniae CN3632 in mice in experiment 3. It counts as functional, Mus musculus.
Assay [9] deals with Escherichia coli. The assay is described as follows: Antimicrobial activity against Escherichia coli CN348 in mice in experiment 3. It counts as functional, Mus musculus.
Assay [10] relates to Streptococcus pyogenes. The assay is described as follows: Antimicrobial activity against streptococcus pyogenes CN10 in mice in experiment 2. It counts as functional, Mus musculus.
Assay [11] has as its system Klebsiella pneumoniae. Briefly: Antimicrobial activity against Klebsiella pneumoniae CN3632 in mice in experiment 2. Type of assay: functional, Mus musculus.
Assay [12] deals with Proteus vulgaris. The assay is described as follows: Antimicrobial activity against Proteus vulgaris CN329 in mice in experiment 1. It counts as functional, Mus musculus.
In assay [13] the test system is Streptococcus pyogenes. Briefly: Antimicrobial activity against streptococcus pyogenes CN10 in mice in experiment 3. Type of assay: functional, Mus musculus.
Assay [14] has as its system Mus musculus. Briefly: Concentration of compound in serum of mouse 10 min after oral administration of 10 mg dose. It counts as functional, organism-based. Put shortly:
as §1

The test system of assay [15] is Mus musculus. The assay is described as follows: Concentration of compound in serum of mouse 90 min after oral administration of 10 mg dose. It counts as functional, organism-based. Put shortly: as §1
The subject of assay [16] is Streptococcus pyogenes. The assay is described as follows: Antimicrobial activity against streptococcus pyogenes CN10 in mice in experiment 1. It counts as functional, Mus musculus.
Assay [17] relates to Staphylococcus aureus. The assay is described as follows: Antimicrobial activity against Staphylococcus aureus CN491 in mice in experiment 1. It counts as functional, Mus musculus.
Assay [18] concerns Mus musculus. The assay is described as follows: Concentration of compound in serum of mouse 30 min after oral administration of 10 mg dose. Type of assay: functional, organism-based. A digest of the protocol:
as §1

The test system of assay [19] is Klebsiella pneumoniae. The assay is described as follows: Antimicrobial activity against Klebsiella pneumoniae CN3632 in mice in experiment 1. Type of assay: functional, Mus musculus.
In assay [20] the test system is Mus musculus. The assay is described as follows: Concentration of compound in serum of mouse 360 min after oral administration of 10 mg dose. Type of assay: functional, organism-based. Put shortly: as §1
Assay [21] concerns Proteus vulgaris. Briefly: Antimicrobial activity against Proteus vulgaris CN329 in mice in experiment 2. It counts as functional, Mus musculus.
For assay [22], the system named is Mus musculus. The assay is described as follows: Concentration of compound in serum of mouse 180 min after oral administration of 10 mg dose. It counts as functional, organism-based. A digest of the protocol:
as §1

The subject of assay [23] is Escherichia coli. Briefly: Antimicrobial activity against Escherichia coli CN348 in mice in experiment 2. Type of assay: functional, Mus musculus.
The test system of assay [24] is Mus musculus. Briefly: Concentration of compound in serum of mouse 360 min after oral administration of 2 mg dose. It counts as functional, organism-based. A digest of the protocol:
as §1

For assay [25], the system named is Staphylococcus aureus. Briefly: Antimicrobial activity against Staphylococcus aureus CN491 in mice in experiment 2. It counts as functional, Mus musculus.
The target in assay [26] is T2, Dihydrofolate reductase (Rattus norvegicus, UniProt Q920D2).
T2 sequence (Q920D2 whole entry): T1 sequence (whole entry)
Briefly: Compound was tested for inhibitory activity against Dihydrofolate Reductase(DHFR) of rat liver. The conditions noted are these: read-out: I50.

Assay [27] deals with Staphylococcus aureus. Briefly: Antimicrobial activity against Staphylococcus aureus CN491 in mice in experiment 3. Type of assay: functional, Mus musculus.
The subject of assay [28] is Mus musculus. The assay is described as follows: Half-life in serum of mice after oral administration of 2 mg dose. It counts as functional, organism-based. Put shortly:
as §1

In assay [29] the test system is Mus musculus. Briefly: Concentration of compound in serum of mouse 10 min after oral administration of 2 mg dose. It counts as functional, organism-based. A digest of the protocol: as §1
Assay [30] concerns the target T2, Dihydrofolate reductase. The assay is described as follows: Compound was tested for inhibitory activity against Dihydrofolate Reductase of rat liver. The conditions noted are these: read-out: I50.
Assay [31] has as its target T3, Dihydrofolate reductase (Escherichia coli, UniProt P0ABQ4).
T3 sequence (P0ABQ4 whole entry): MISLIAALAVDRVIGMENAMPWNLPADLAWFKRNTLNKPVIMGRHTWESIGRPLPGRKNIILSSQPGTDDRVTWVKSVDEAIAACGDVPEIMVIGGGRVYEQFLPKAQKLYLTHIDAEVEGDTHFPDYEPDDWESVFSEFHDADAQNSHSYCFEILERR
Briefly: Compound was tested for inhibitory activity against Dihydrofolate reductase of E. coli; Value ranges from 0.5-0.7M. The conditions noted are these: read-out: I50.

Assay [32] addresses T2, Dihydrofolate reductase. Briefly: Inhibition of rat liver Dihydrofolate reductase. The conditions noted are these: read-out: I50.
For assay [33], the target named is T1, Dihydrofolate reductase (Rattus norvegicus). Briefly: PCompound was tested for inhibitory activity against Dihydrofolate reductase of rat liver at 40000 M.
Assay [34] concerns Oryctolagus cuniculus. The assay is described as follows: Peak serum concentration reached within 1 hr of administration of 5 mg/kg oral dose. Type of assay: functional, organism-based. Details: dose 5 mg/kg.
Assay [35] addresses T1, Dihydrofolate reductase (Rattus norvegicus). Briefly: Percent inhibition of compound against Dihydrofolate Reductase of rat liver at 16000 M.
Assay [36] concerns Mus musculus. Briefly: Concentration of compound in serum of mouse 30 min after oral administration of 2 mg dose. It counts as functional, organism-based. Put shortly: as §1
Assay [37] has as its target T1, Dihydrofolate reductase (Rattus norvegicus). The assay is described as follows: Compound was tested for inhibitory activity against Dihydrofolate reductase of rat liver at 40000 M.

Molecules are shown by their SMILES.

The term inhibition denotes the drop in the measured response relative to a control, in per cent. `COc1cc(Cc2cnc(N)nc2N)cc(OC)c1Oc1ccc(NC(=O)CBr)cc1` came in with an inhibition in assay [1] of 37%.

Molecule `COc1cc(Cc2cnc(N)nc2N)cc(OC)c1OCCCO` came in with an inhibition in assay [2] of 24%.

Turning to `COc1cc(Cc2cnc(N)nc2N)cc(OC)c1OCc1ccc([N+](=O)[O-])cc1`, the inhibition in [3] was found to be 23%.

For `C=CCOc1c(OC)cc(Cc2cnc(N)nc2N)cc1OC`, the Concentration in assay [4] came out at 0.26 µg/mL; in assay [5] it was 1 µg/mL; in assay [14], 84 µg/mL; in assay [15] it was 51 µg/mL; in [18] it was 59 µg/mL; in assay [20], 2.8 µg/mL. Besides, the results for the Concentration in [22], in assay [24] and in assay [29] were 27 µg/mL, < 0.1 µg/mL and 18 µg/mL, respectively. The T1/2 in [6] stood at 1.1 h; in assay [28] it was 0.35 h. The ED50 is recorded as 7.5 mg mouse-1 in [7]; >10 mg mouse-1 in assay [8]; >10 mg mouse-1 in [9]; 4.3 mg mouse-1 in assay [10]; 10 mg mouse-1 in assay [11]; 10 mg mouse-1 in assay [12]. The ED50 in assay [13] is on record as 5.1 mg mouse-1; in assay [16] it was 12 mg mouse-1; in assay [17], 2.5 mg mouse-1; in assay [19], 4.6 mg mouse-1; in assay [21] it was >10 mg mouse-1; in assay [23], 11 mg mouse-1. Moreover, the ED50 in assay [25] was >10 mg mouse-1; in [27], 8.1 mg mouse-1. Further, the IC50 in assay [26] was 480 µM.

Consider `CCOc1c(OC)cc(Cc2cnc(N)nc2N)cc1OC`, for which the IC50 in [30] is 620 µM; in assay [31] it was 0.0075 µM.

As for `CCCCOc1c(OC)cc(Cc2cnc(N)nc2N)cc1OC`, the IC50 in assay [32] stood at 580 µM.

On to `CCc1c(OC)cc(Cc2cnc(N)nc2N)cc1OC`, for which the IC50 in [32] was found to be 200 µM.

In assay [33], `COCCOc1c(OC)cc(Cc2cnc(N)nc2N)cc1OC` came in with an inhibition of 16%. In assay [34], this molecule had a Concentration of 2 µg/mL.

Regarding `COc1cc(Cc2cnc(N)nc2N)cc(OC)c1C`, the IC50 in assay [32] is 120 µM.

`COc1cc(Cc2cnc(N)nc2N)cc(OC)c1OCCCl`: in assay [32], the IC50 was found to be 600 µM.

Consider `COc1cc(COc2c(OC)cc(Cc3cnc(N)nc3N)cc2OC)cc(OC)c1OC`, for which the IC50 in [32] amounted to 15 µM.

For `COc1cc(Cc2cnc(N)nc2N)cc(OC)c1OCCCCCC(=O)O`, in [32], the IC50 is 296 µM.

In [35], `COc1cc(Cc2cnc(N)nc2N)cc(OC)c1OCC1CO1` (centres undefined) gave an inhibition of 23%.

With `COc1cc(Cc2cnc(N)nc2N)cc(OC)c1OCCCCl`, the Concentration turned out to be 0.7 µg/mL in assay [4]; 1.3 µg/mL in assay [5]; 2.9 µg/mL in assay [36]; 41 µg/mL in [14]; 26 µg/mL in [15]; 31 µg/mL in assay [18]. Further, the Concentration in assay [20] stood at 7 µg/mL; in [22], 15 µg/mL; in [24], 0.24 µg/mL; in assay [29], 7 µg/mL. The T1/2 in [6] turned out to be 2.4 h; in assay [28], 1.9 h. Further, the ED50 is listed as 6.2 mg mouse-1 in assay [7]; >10 mg mouse-1 in assay [8]; >10 mg mouse-1 in assay [9]; 3.3 mg mouse-1 in assay [10]; 8.2 mg mouse-1 in [12]; 7.2 mg mouse-1 in assay [13]. In addition, the ED50 was 2.1 mg mouse-1 in [17]; 1 mg mouse-1 in assay [19]; >10 mg mouse-1 in [21]; 9.4 mg mouse-1 in assay [23]; >10 mg mouse-1 in [25]; 7.1 mg mouse-1 in assay [27]. In assay [32], the IC50 was 250 µM.

With `COc1cc(Cc2cnc(N)nc2N)cc(OC)c1OCCCCN1C(=O)c2ccccc2C1=O`, the IC50 in assay [32] amounted to 54 µM.

For the molecule `COc1cc(Cc2cnc(N)nc2N)cc(OC)c1OCCN`, the inhibition in assay [37] is 38%.

For the molecule `COc1cc(Cc2cnc(N)nc2N)cc(OC)c1Oc1ccc([N+](=O)[O-])cc1`, the IC50 in [32] was determined as 50 µM.

As to `COc1cc(Cc2cnc(N)nc2N)cc(OC)c1OCCCN1CCCCC1`, the inhibition in assay [37] is 20%.

The values are drawn from ChEMBL document CHEMBL1121680, “2,4-Diamino-5-benzylpyrimidines and analogues as antibacterial agents. 5. 3',5'-Dimethoxy-4'-substituted-benzyl analogues of trimethoprim” (J Med Chem, 1981).
